Source: ChEMBL document CHEMBL1158625, “Design of 1-piperazinyl-4-arylphthalazines as potent Smoothened antagonists” (Bioorg Med Chem Lett, 2010)
Active and inactive are the calls of the source. The rule behind the calls is not given here.

Tests used:
[1] = Metabolic stability in rat liver microsome assessed as compound turnover after 30 mins; type: ADME; conditions: liver microsomes, read-out: Stability
Method in brief: (§1)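 Pooled human or rat liver microsomes (0.25 mg/mL), 37 °C, phosphate buffer pH 7.4, test compound 1 µM; NADPH 1 mM final; quenched at 0 or 30 min with organic solvent; unchanged parent by reversed-phase LC-MS/MS; percent turnover from peak area at 30 versus 0 min.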

CYP2D6 = CYP2D6 (Homo sapiens, UniProt P10635); experiment: Inhibition of human CYP2D6 at 3 uM by HPLC-MS; type: ADME
CYP2D6, sequence (P10635 whole entry): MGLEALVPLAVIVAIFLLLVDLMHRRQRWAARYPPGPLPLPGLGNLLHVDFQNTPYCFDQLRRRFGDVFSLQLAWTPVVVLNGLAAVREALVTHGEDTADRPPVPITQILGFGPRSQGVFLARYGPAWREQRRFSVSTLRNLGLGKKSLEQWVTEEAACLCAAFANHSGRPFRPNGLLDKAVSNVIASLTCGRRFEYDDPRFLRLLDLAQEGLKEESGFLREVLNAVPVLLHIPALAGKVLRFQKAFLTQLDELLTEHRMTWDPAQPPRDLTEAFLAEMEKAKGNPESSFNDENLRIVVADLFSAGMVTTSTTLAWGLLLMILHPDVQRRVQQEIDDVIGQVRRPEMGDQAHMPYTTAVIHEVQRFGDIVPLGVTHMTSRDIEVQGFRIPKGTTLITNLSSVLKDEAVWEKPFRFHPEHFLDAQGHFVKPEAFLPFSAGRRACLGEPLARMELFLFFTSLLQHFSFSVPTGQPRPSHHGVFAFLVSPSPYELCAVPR

CYP3A4 = CYP3A4 (Homo sapiens, UniProt P08684); experiment: Inhibition of human CYP3A4 at 3 uM by HPLC-MS; type: ADME
CYP3A4, sequence (P08684 whole entry): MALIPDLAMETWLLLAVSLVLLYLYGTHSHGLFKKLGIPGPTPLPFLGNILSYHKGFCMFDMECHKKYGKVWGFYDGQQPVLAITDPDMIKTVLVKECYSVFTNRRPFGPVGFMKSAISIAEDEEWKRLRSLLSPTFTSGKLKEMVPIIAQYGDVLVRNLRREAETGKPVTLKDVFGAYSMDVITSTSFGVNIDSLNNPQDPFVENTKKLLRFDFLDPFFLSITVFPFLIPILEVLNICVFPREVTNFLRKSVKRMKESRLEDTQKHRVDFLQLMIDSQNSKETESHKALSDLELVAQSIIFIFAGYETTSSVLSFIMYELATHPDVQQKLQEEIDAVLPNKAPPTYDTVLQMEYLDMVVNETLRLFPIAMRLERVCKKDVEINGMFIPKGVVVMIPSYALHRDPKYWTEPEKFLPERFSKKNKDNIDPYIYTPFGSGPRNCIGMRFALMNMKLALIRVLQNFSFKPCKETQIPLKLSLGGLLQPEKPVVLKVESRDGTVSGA

[2] = Metabolic stability in human liver microsome assessed as compound turnover after 30 mins; type: ADME; conditions: liver microsomes, read-out: Stability; method in brief: as §1
[3] = Oral bioavailability in mouse at 2 mg/kg; type: ADME, organism-based; conditions: in vivo
[4] = Clearance in rat at 0.5 mg/kg, iv; type: ADME, organism-based; parameters: dose 0.5 mg/kg, route intravenous; conditions: in vivo
[5] = Clearance in dog at 0.5 mg/kg, iv; type: ADME, organism-based, Canis lupus familiaris; parameters: dose 0.5 mg/kg, route intravenous; conditions: in vivo
[6] = Volume of distribution at steady state in mouse at 1 mg/kg, iv; type: ADME, organism-based; parameters: dose 1 mg/kg, route intravenous; conditions: in vivo, read-out: Vdss
[7] = Clearance in mouse at 1 mg/kg, iv; type: ADME, organism-based; parameters: dose 1 mg/kg, route intravenous; conditions: in vivo
[8] = Oral bioavailability in dog at 2 mg/kg; type: ADME, organism-based, Canis lupus familiaris; conditions: in vivo
[9] = Volume of distribution at steady state in dog at 0.5 mg/kg, iv; type: ADME, organism-based, Canis lupus familiaris; parameters: dose 0.5 mg/kg, route intravenous; conditions: in vivo, read-out: Vdss
[10] = Half life in dog at 0.5 mg/kg, iv; type: ADME, organism-based, Canis lupus familiaris; parameters: dose 0.5 mg/kg, route intravenous; conditions: in vivo
[11] = Half life in mouse at 1 mg/kg, iv; type: ADME, organism-based; parameters: dose 1 mg/kg, route intravenous; conditions: in vivo
[12] = Clearance in cynomolgus monkey at 0.5 mg/kg, iv; type: ADME, organism-based, Macaca fascicularis; parameters: dose 0.5 mg/kg, route intravenous; conditions: in vivo
[13] = Oral bioavailability in rat at 2 mg/kg; type: ADME, organism-based; conditions: in vivo
[14] = Oral bioavailability in cynomolgus monkey at 2 mg/kg; type: ADME, organism-based, Macaca fascicularis; conditions: in vivo
[15] = Half life in cynomolgus monkey at 0.5 mg/kg, iv; type: ADME, organism-based, Macaca fascicularis; parameters: dose 0.5 mg/kg, route intravenous; conditions: in vivo
[16] = Volume of distribution at steady state in rat at 0.5 mg/kg, iv; type: ADME, organism-based; parameters: dose 0.5 mg/kg, route intravenous; conditions: in vivo, read-out: Vdss
Mus musculus = species: Mus musculus; experiment: Reduction in Gli1 mRNA expression in mouse skin after 6 hrs of treatment by RT-PCR; type: functional, organism-based
Method in brief: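 Mouse hind flanks depilated with wax; five days later single oral dose 2, 20 or 100 mg/kg; skin harvested after 6 h; Gli1 RNA by quantitative real-time PCR normalized to RGS (Pitx2) RNA; four mice per group, two samples each; Dunnett's method; plasma levels also measured.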

Medulloblastoma cell = experiment: Antitumor activity against mouse Ptch+/- p53-/- medulloblastoma cells xenografted Harlan nu/nu mouse at 10 mg/kg, po qd administered after 8 days tumor implantation measured after 15 days; type: functional, organism-based; parameters: dose 10 mg/kg
Method in brief: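 Tumors from p53-/- Ptch+/- crossbred mice transplanted into immunocompromised mice; after 8 days animals randomized to compound 10 mg/kg QD oral or vehicle; tumor volume followed, reduction assessed day 15 versus treatment onset day 8; ten mice per group; Dunnett's method.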

[17] = Half life in rat at 0.5 mg/kg, iv; type: ADME, organism-based; parameters: dose 0.5 mg/kg, route intravenous; conditions: in vivo
[18] = Volume of distribution at steady state in cynomolgus monkey at 0.5 mg/kg, iv; type: ADME, organism-based, Macaca fascicularis; parameters: dose 0.5 mg/kg, route intravenous; conditions: in vivo, read-out: Vdss
Protein smoothened = Protein smoothened (Mus musculus, UniProt P56726); experiment: Inhibition of mouse SMO expressed in NIH-3T3 cells; type: cell-based, NIH3T3
Protein smoothened, sequence (P56726 whole entry): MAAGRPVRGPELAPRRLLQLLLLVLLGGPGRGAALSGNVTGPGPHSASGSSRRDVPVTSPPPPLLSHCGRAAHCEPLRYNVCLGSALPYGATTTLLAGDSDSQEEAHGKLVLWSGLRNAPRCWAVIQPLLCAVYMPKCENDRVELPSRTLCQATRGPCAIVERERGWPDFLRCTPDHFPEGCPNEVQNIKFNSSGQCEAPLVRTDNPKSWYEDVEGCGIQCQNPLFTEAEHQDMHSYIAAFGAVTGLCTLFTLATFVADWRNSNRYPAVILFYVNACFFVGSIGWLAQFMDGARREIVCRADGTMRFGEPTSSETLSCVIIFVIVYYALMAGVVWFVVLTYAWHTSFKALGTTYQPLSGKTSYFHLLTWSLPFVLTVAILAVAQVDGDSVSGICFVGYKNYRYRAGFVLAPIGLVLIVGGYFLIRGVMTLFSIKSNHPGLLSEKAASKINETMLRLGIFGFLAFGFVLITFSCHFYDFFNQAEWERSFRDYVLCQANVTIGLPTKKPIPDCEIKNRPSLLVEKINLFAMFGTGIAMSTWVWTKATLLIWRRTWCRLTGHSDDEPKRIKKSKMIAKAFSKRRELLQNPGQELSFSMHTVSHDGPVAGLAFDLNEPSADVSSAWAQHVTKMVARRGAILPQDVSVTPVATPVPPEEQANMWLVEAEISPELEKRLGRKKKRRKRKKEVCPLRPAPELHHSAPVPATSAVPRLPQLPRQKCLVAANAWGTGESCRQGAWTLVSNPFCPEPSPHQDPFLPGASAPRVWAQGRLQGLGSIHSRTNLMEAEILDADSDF

| metabolised at 0.5 h [1] [%] | inhibition at 3 µM (CYP2D6) [%] | inhibition at 3 µM (CYP3A4) [%] | metabolised at 0.5 h [2] [%] | SMILES | further results |
| --- | --- | --- | --- | --- | --- |
| 15 | < 10 | < 10 | 62 | O=C(c1ccccc1)N1CCN(c2nnc(-c3ccccc3Cl)c3ccccc23)CC1 |  |
| < 10 | 43 | 40 | < 10 | C[C@H]1CN(c2nnc(-c3ccc(Cl)cc3)c3ccccc23)CCN1C(=O)c1ccccc1 |  |
| 11 | 15 | < 10 | 13 | C[C@@H]1CN(C(=O)c2ccccc2)CCN1c1nnc(-c2ccc(C(F)(F)F)cc2)c2ccccc12 | bioavailability [3]: 65%; clearance [4]: 6.83 mL/min/kg; clearance [5]: 3.33 mL/min/kg; Vd [6]: 1.4 L/kg; clearance [7]: 5 mL/min/kg; bioavailability [8]: 60%; Vd [9]: 2.96 L/kg; half-life [10]: 10 h; half-life [11]: 3.4 h; clearance [12]: 8.83 mL/min/kg; bioavailability [13]: 39%; bioavailability [14]: 31%; half-life [15]: 4.3 h; Vd [16]: 5.07 L/kg; Activity (Mus musculus): Dose-dependent effect; Activity (Medulloblastoma cell): Active; half-life [17]: 9.5 h; Vd [18]: 2.52 L/kg |
| 12 | < 10 | 12 | 10 | C[C@H]1CN(c2nnc(-c3cccnc3)c3ccccc23)CCN1C(=O)c1ccccc1 |  |
| 39 | 47 | < 10 | 44 | C[C@@H]1CN(C(=O)c2ccccc2)CCN1c1nnc(-c2ccccc2)c2ccccc12 |  |
| 21 | < 10 | 31 | 34 | C[C@@H]1CN(C(=O)c2ccccc2)CCN1c1nnc(-c2ccc(C3CC3)cc2)c2ccccc12 |  |
| 25 | 52 | 58 | 10 | C[C@H]1CN(c2nnc(-c3ccncc3)c3ccccc23)CCN1C(=O)c1ccccc1 |  |
| 10 | 24 | 16 | 20 | O=C(c1ccccc1)N1CCN(c2nnc(-c3ccc(Cl)cc3)c3ccccc23)CC1 |  |
| 10 | 29 |  | 10 | CC(=O)N1CCN(c2nnc(-c3ccccc3)c3ccccc23)CC1 |  |
| 82 | 26 | 90 | 59 | C[C@@H]1CN(C(=O)c2ccccc2)CCN1c1nnc(-c2ccc(N(C)C)cc2)c2ccccc12 |  |
| 25 | 89 | < 10 | 48 | O=C(c1nccs1)N1CCN(c2nnc(-c3ccccc3)c3ccccc23)CC1 |  |
| 55 | < 10 | < 10 | 56 | Cc1ccc(-c2nnc(N3CCN(C(=O)c4ccccc4)C[C@H]3C)c3ccccc23)cc1 |  |
| 72 | < 10 | < 10 | 45 | Cc1ccc(-c2nnc(N3CCN(C(=O)c4ccccc4)CC3)c3ccccc23)cc1 |  |
| 23 |  |  | < 10 | C[C@H]1CN(C(=O)c2ccccc2)CCN1c1nnc(-c2ccccc2)c2ccccc12 |  |
| 12 | 60 | < 10 | 38 | C[C@@H]1CN(C(=O)c2ccccc2)CCN1c1nnc(-c2ccc(Cl)cc2)c2ccccc12 |  |
| 23 | 27 | < 10 | 10 | C[C@H]1CN(c2nnc(-c3ncco3)c3ccccc23)CCN1C(=O)c1ccccc1 |  |
| 13 | < 10 | 15 | 14 | C[C@@H]1CN(C(=O)c2ccccc2)CCN1c1nnc(-c2ccc(CO)cc2)c2ccccc12 |  |
| < 10 | < 10 | 49 | < 10 | C[C@H]1CN(c2nnc(-c3ccc(C(F)(F)F)cc3)c3ccccc23)CCN1C(=O)c1ccccc1 |  |

| metabolised at 0.5 h [1] [%] | inhibition at 3 µM (CYP2D6) [%] | inhibition at 3 µM (CYP3A4) [%] | metabolised at 0.5 h [2] [%] | SMILES | further results |
| --- | --- | --- | --- | --- | --- |
| 21 | 11 | < 10 | < 10 | C[C@H]1CN(c2nnc(-c3ccccc3)c3ccccc23)CCN1C(=O)c1ccccc1 |  |
| 10 | 29 | < 10 | 17 | O=C(c1ccccc1)N1CCN(c2nnc(-c3ccc(F)cc3)c3ccccc23)CC1 |  |
| 10 |  | < 10 | 31 | O=C(c1ccccc1)N1CCN(c2nnc(-c3ccc(Cl)c(Cl)c3)c3ccccc23)CC1 |  |
| 94 | 10 | 25 | 89 | C[C@@H]1CN(C(=O)c2ccccc2)CCN1c1nnc(-c2ccc(C(C)(C)C)cc2)c2ccccc12 |  |
| 10 | 18 | < 10 | 10 | N#Cc1cccc(-c2nnc(N3CCN(C(=O)c4ccccc4)CC3)c3ccccc23)c1 |  |
| 32 | 48 | < 10 | 43 | O=C(c1ccco1)N1CCN(c2nnc(-c3ccccc3)c3ccccc23)CC1 |  |
| 15 | 18 | 20 | 10 | C[C@H]1CN(c2nnc(-c3ccc(F)cc3)c3ccccc23)CCN1C(=O)c1ccccc1 |  |
| 21 | < 10 | < 10 | 17 | C[C@@H]1CN(c2nnc(-c3ccccc3)c3ccccc23)CCN1C(=O)c1ccccc1 |  |
| 12 | 11 | < 10 | 19 | O=C(c1ccccc1)N1CCN(c2nnc(-c3ccccc3)c3ccccc23)CC1 |  |
| 40 | 24 | < 10 | 90 | Cc1ccccc1-c1nnc(N2CCN(C(=O)c3ccccc3)CC2)c2ccccc12 |  |
|  |  |  |  | O=C(c1cccs1)N1CCN(c2nnc(-c3ccccc3)c3ccccc23)CC1 | IC50 (Protein smoothened): 22 nM |
| < 10 | < 10 | < 10 | < 10 | C[C@H]1CN(c2nnc(-c3ccccn3)c3ccccc23)CCN1C(=O)c1ccccc1 |  |
| 73 | 20 | 14 | 41 | CC(C)c1ccc(-c2nnc(N3CCN(C(=O)c4ccccc4)C[C@H]3C)c3ccccc23)cc1 |  |
| < 10 | < 10 | 12 | < 10 | C[C@@H]1CN(C(=O)c2ccccc2)CCN1c1nnc(-c2ccc(C#N)cc2)c2ccccc12 |  |
| 43 | 10 | 13 | 38 | Cc1ccc(-c2nnc(N3CCN(C(=O)c4ccccc4)[C@@H](C)C3)c3ccccc23)cc1 |  |
| 22 | 19 | < 10 | 27 | COc1ccc(-c2nnc(N3CCN(C(=O)c4ccccc4)CC3)c3ccccc23)cc1 |  |
| 33 | 19 | < 10 | 43 | COc1cccc(-c2nnc(N3CCN(C(=O)c4ccccc4)CC3)c3ccccc23)c1 |  |
| < 10 | 15 | < 10 | < 10 | C[C@H]1CN(c2nnc(N3CC=CC=N3)c3ccccc23)CCN1C(=O)c1ccccc1 |  |
